Our source for the IC50 values is ChEMBL document CHEMBL1125880, “Structure-activity relationship of miltirone, an active central benzodiazepine receptor ligand isolated from Salvia miltiorrhiza Bunge (Danshen)” (J Med Chem, 1991).

Molecules are shown by their SMILES.

The target in one assay is GABA-A receptor; anion channel. The assay is described as follows: inhibition of [3H]flunitrazepam binding to GABA-A central Benzodiazepine receptor of bovine cerebral cortex membrane. The class given is tissue-based, Bos taurus. The gist of the method: (§1)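 Calf cerebral cortical membranes incubated 45 min at 0 °C with [³H]flunitrazepam (1 nM) in 50 mM Tris-HCl pH 7.4, final volume 500 μL. Terminated by dilution with ice-cold buffer, rapid GF/B filtration and washes; filter radioactivity counted by liquid scintillation. Nonspecific binding defined with 10 μM diazepam. IC50 = concentration giving 50% inhibition of specific binding; mean ± SD of (n) determinations in duplicate. Unstable compounds tested immediately after preparation.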
The term IC50 denotes the concentration that inhibits the measured activity by half. Lower therefore signals greater potency in that assay. Regarding `CC(C)C1=Cc2cccc(-c3ccccc3)c2C(=O)C1=O`, the half-inhibitory concentration (IC50) stood at 20 µM.

On to `O=C1C=Cc2ccc3c(c2C1=O)CCCC3`, for which the IC50 stood at 20 µM.

On to `CC1=CCCc2c1ccc1c2C(=O)C(=O)C(C(C)C)=C1`, for which the half-inhibitory concentration (IC50) came out at 4.4 µM. For the compound `C=Cc1cccc2c1C(=O)C(=O)C(C(C)C)=C2`, the IC50 was over 40 µM.

For another assay, the target named is GABA-A receptor; anion channel. As to the kind of experiment: Potency related to miltirone (1) at the central benzodiazepine receptor was determined using [3H]flunitrazepam as radioligand. It is filed as protein-complex assay. The gist of the method:
as §1
In turn, `CC(C)C1=Cc2ccc3c(c2C(=O)C1=O)CCCCCC3` gave a 50% inhibitory concentration (IC50) of 0.31 µM. The compound `CC(C)C1=Cc2cc3c4c(c2C(=O)C1=O)CCCC4CC3` (stereo not drawn) gave an IC50 of 0.05 µM. Compound `CC(C)C1=Cc2ccc3c(c2C(=O)C1=O)CCCCC3` came in with a 50% inhibitory concentration (IC50) of 0.23 µM.

For `CC1(C)CCCc2c1ccc1c2C(=O)C(=O)C=C1`, the 50% inhibitory concentration (IC50) stood at 10 µM.

`CC(C)C1=Cc2ccc3c(c2C(=O)C1=O)CCCC3(C)C` [MILTIRONE]: the IC50 turned out to be 0.3 µM. In turn, `CC(C)C1=Cc2cccc(C(=O)O)c2C(=O)C1=O` yielded an IC50 of 4.3 µM. Compound `CC(C)C1=Cc2ccc3c(c2C(=O)C1=O)CCCC3=O` had an IC50 of 0.56 µM.

For the compound `CC(C)C1=Cc2ccc3c(c2C(=O)C1=O)CCCC3(C)O` (stereo not drawn), the IC50 came out at 2 µM.

In turn, `CC(C)C1=Cc2ccc3c(c2C(=O)C1=O)CC[C@H](O)[C@]3(C)O` yielded a half-maximal inhibitory concentration (IC50) of 15 µM. On to `CC(C)C1=Cc2ccc3c(c2C(=O)C1=O)CCCC3`, for which the half-maximal inhibitory concentration (IC50) was found to be 0.9 µM. On the same count and under the same terms, with `CC(C)C1=Cc2ccccc2C(=O)C1=O` the figure was over 50 µM. For `CC(C)C1=Cc2ccc3c(c2C(=O)C1=O)CC[C@@H](O)[C@]3(C)O`, the IC50 stood at 17 µM. For `Cc1cc2ccc3c(c2oc1=O)CCCC3`, the half-maximal inhibitory concentration (IC50) is over 40 µM.

In the case of `CCN(CC)C(=O)c1cccc2c1C(=O)C(=O)C(C(C)C)=C2`, the IC50 was over 30 µM. Take `CC(C)C1=CC2=C(CCCC2)C(=O)C1=O`: the IC50 was over 140 µM. Take `CC(C)C1=Cc2ccc3c(c2C(=O)C1=O)CCCC(=O)N3`: the IC50 turned out to be 0.32 µM. As to `CC(C)C1=Cc2ncc3c(c2C(=O)C1=O)CCCC3`, the half-inhibitory concentration (IC50) was 9.1 µM.

In turn, `CCc1cccc2c1C(=O)C(=O)C(C(C)C)=C2` registered a concentration for half-maximal inhibition (IC50) of over 200 µM. On the same count and under the same terms, with `CC1=Cc2ccc3c(c2C(=O)C1=O)CCCC3(C)C` the figure was 0.4 µM.
